Source: ChEMBL document CHEMBL1143669, “Triterpene acids from Poria cocos and their anti-tumor-promoting effects” (2007)
Calls of active or inactive are those of the source. No cut-off for these calls is given here.

Key:
[1] = tested on: Human gammaherpesvirus 4; assay: Inhibition of TPA-induced Epstein-Barr virus early antigen activation in Raji cells at 100 mol ratio/32 pmol TPA relative to control; values are per cent of control
[2] = tested on: Human gammaherpesvirus 4; assay: Effect on TPA-induced Epstein-Barr virus early antigen activation in Raji cells at 1000 mol ratio/32 pmol TPA relative to control
[3] = tested on: Human gammaherpesvirus 4; assay: Effect on TPA-induced Epstein-Barr virus early antigen activation in Raji cells at 500 mol ratio/32 pmol TPA relative to control
[4] = tested on: Human gammaherpesvirus 4; assay: Inhibition of TPA-induced Epstein-Barr virus early antigen activation in Raji cells at 10 mol ratio/32 pmol TPA relative to control; values are per cent of control
[5] = tested on: Raji; assay: Cell viability of Raji cells; format: functional, Homo sapiens
Method in brief: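 Raji cells were exposed to test compound at 32 nmol, a 1000:1 mol ratio to TPA, and cell viability (%) was scored in the EBV-EA activation system.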

[6] = tested on: Mus musculus; assay: Inhibition of DMBA initiated TPA-induced skin tumor promotion in mouse at 85 nmol after 20 weeks by in vivo two-stage carcinogenesis test; format: functional, organism-based

| SMILES | EBV-EA activation (% of control) [1] [%] | Activity [2] [%] | Activity [3] [%] | EBV-EA activation (% of control) [4] [%] | Activity [5] [%] | Activity [6] |
| --- | --- | --- | --- | --- | --- | --- |
| C=C(CCC(C(=O)O)[C@H]1[C@H](O)C[C@@]2(C)C3=CC[C@H]4C(C)(C)[C@@H](OC(C)=O)CC[C@]4(C)C3=CC[C@]12C)C(C)C (some centres not stated) [DEHYDROPACHYMIC ACID] | 72.4 | 0 | 28.1 | 95.1 | 70 |  |
| C=C(CC[C@@H](C(=O)O)[C@H]1[C@H](O)C[C@@]2(C)C3=C(CC[C@]12C)[C@@]1(C)CC[C@H](OC(C)=O)C(C)(C)[C@@H]1CC3)C(C)C [PACHYMIC ACID] | 71.6 | 0 | 24.7 | 96.5 | 70 |  |
| C=C(CC[C@@H](C(=O)O)[C@H]1[C@H](O)C[C@@]2(C)C3=CC[C@@H](C(=C)C)[C@](C)(CCC(=O)OC)C3=CC[C@]12C)C(C)C [PORICOIC ACID AM] | 57.8 | 0 | 9.6 | 81.8 | 70 |  |
| C=C(CC[C@@H](C(=O)O)[C@H]1CC[C@@]2(C)C3=CC[C@@H](C(=C)C)[C@](C)(CCC(=O)O)C3=CC[C@]12C)C(C)C [PORICOIC ACID C] | 67.2 | 0 | 21.1 | 91.7 | 70 | Active |
| C=C(C)[C@@H]1CCC2=C(CC[C@]3(C)[C@@H](C(CCC(=C)C(C)(C)O)C(=O)O)[C@H](O)C[C@@]23C)[C@@]1(C)CCC(=O)O (some centres not stated) [25-HYDROXYPORICOIC ACID H] | 57.5 | 0 | 16.7 | 82.8 | 70 |  |
| C=C(C)[C@@H]1CC=C2C(=CC[C@]3(C)[C@@H]([C@@H](CCC(=C)C(C)(C)O)C(=O)O)[C@H](O)C[C@@]23C)[C@@]1(C)CCC(=O)OC [PORICOIC ACID DM] | 59 | 0 | 18.1 | 86.3 | 70 |  |
| C=C(CCC(C(=O)O)[C@H]1[C@H](O)C[C@@]2(C)C3=CC[C@H]4C(C)(C)C(=O)CC[C@]4(C)C3=CC[C@]12C)C(C)(C)O (some centres not stated) | 65.3 | 0 | 39.5 | 91.7 | 70 |  |
| CC1=C(/C=C/C(C)=C/C=C/C(C)=C/C=C/C=C(C)/C=C/C=C(C)/C=C/C2=C(C)CCCC2(C)C)C(C)(C)CCC1 [BETA CAROTENE] | 82.1 | 8.6 | 34.2 | 100 | 70 |  |
| C=C(CCC(C(=O)O)[C@H]1CC[C@@]2(C)C3=CC[C@@H](C(=C)C)[C@](C)(CCC(=O)OC)C3=CC[C@]12C)C(C)C (some centres not stated) [PORICOIC ACID CM] | 63.4 | 0 | 37.2 | 87.6 | 70 |  |
| C=C(CC[C@@H](C(=O)O)[C@H]1CC[C@@]2(C)C3=CC[C@H]4C(C)(C)[C@@H](O)CC[C@]4(C)C3=CC[C@]12C)C(C)C [DEHYDROEBURICOIC ACID] | 74.9 | 8.7 | 45.1 | 100 | 70 |  |
| C=C(CCC(C(=O)O)[C@H]1CC[C@@]2(C)C3=CC[C@H]4C(C)(C)C(=O)CC[C@]4(C)C3=CC[C@]12C)C(C)C (some centres not stated) [DEHYDROEBURICONIC ACID] | 79.5 | 9.5 | 43.9 | 100 | 70 |  |
| C=C(C)[C@@H]1CC=C2C(=CC[C@]3(C)[C@@H](C(CCC=C(C)C)C(=O)O)CC[C@@]23C)[C@@]1(C)CCC(=O)O (some centres not stated) [16-DEOXYPORICOIC ACID B] | 65 | 0 | 19.3 | 90 | 70 | Active |
| C=C(C)[C@@H]1CC=C2C(=CC[C@]3(C)[C@@H](C(CCC(=C)C(C)(C)O)C(=O)O)[C@H](O)C[C@@]23C)[C@@]1(C)CCC(=O)O (some centres not stated) [PORICOIC ACID D] | 56.1 | 0 | 15.3 | 81.5 | 70 |  |
| C=C(CC[C@@H](C(=O)O)[C@H]1CC[C@@]2(C)C3=C(CC[C@]12C)[C@@]1(C)CC[C@H](O)C(C)(C)[C@@H]1CC3)C(C)C [EBURICOIC ACID] | 75.3 | 9.1 | 45.8 | 100 | 70 |  |
| C=C(CCC(C(=O)O)[C@H]1[C@H](O)C[C@@]2(C)[C@]34C=C[C@@]5(OO3)C(C)(C)[C@@H](O)CC[C@]5(C)C4=CC[C@]12C)C(C)C (some centres not stated) | 57.8 | 0 | 17.4 | 83.6 | 60 |  |
| C=C(CCC(C(=O)O)[C@H]1[C@H](O)[C@H](O)[C@@]2(C)C3=CC[C@H]4C(C)(C)[C@@H](O)CC[C@]4(C)C3=CC[C@]12C)C(C)C (some centres not stated) | 70 | 0 | 22.5 | 91 | 70 |  |
| CC(C)=CCCC(C(=O)O)[C@H]1CC[C@@]2(C)C3=CC[C@H]4C(C)(C)C(=O)CC[C@]4(C)C3=CC[C@]12C (some centres not stated) [DEHYDROTRAMETENONIC ACID] | 71 | 0 | 30.1 | 94.2 | 70 |  |
| CC(C)=CCCC(C(=O)O)[C@H]1CC[C@@]2(C)C3=CC[C@H]4C(C)(C)[C@@H](O)CC[C@]4(C)C3=CC[C@]12C (some centres not stated) | 79.1 | 9.2 | 45.3 | 100 | 70 |  |
